Activity calls are given as the source filed them. The calls are words filed in the database; no cut-off is given here.
Tests used:
[1] = molecular target: T1, Potassium voltage-gated channel subfamily A member 1 (Homo sapiens, UniProt Q09470); experiment: Inhibition of Kvbeta-1-mediated inactivation of Kv1.1 channel expressed in xenopus oocytes at 50 uM by voltage clamp assay; format: cell-based; design: scale not given: the % may be the effect or the level left; conditions: Oocyte
Method in brief: (§1)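 Stage V–VI Xenopus oocytes injected with ~0.5–5 ng mRNA and kept 1–4 days in ND-96 (pH 7.6). Either Kv1.1 plus Kvβ1 RNA at 1:160, or a chimera (Kvβ1 residues 1–70 fused through a Ser to Kv1.1 N-terminus). Two-electrode clamp in perfused ND-96 with 3 M KCl electrodes. Held at −80 mV, stepped 200 ms to +50 mV. Disinactivation = 100·Iss/Ipeak, ≥3 experiments, mean ± SEM. EC50 from logistic fit.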

[2] = molecular target: T2, Voltage-gated potassium channel subfamily A member 1/beta-1 (Homo sapiens, UniProt Q09470+Q14722); experiment: Inhibition of Kv1.1/Kvbeta1 N terminal chimera channel inactivation expressed in xenopus oocytes at 50 uM by voltage clamp assay; format: cell-based; design: scale not given: the % may be the effect or the level left; conditions: Oocyte; method in brief: as §1
[3] = molecular target: T3, A-type voltage-gated potassium channel KCND2 (Homo sapiens) (UniProt Q9NZV8); experiment: Inhibition of Kv4.2 channel inactivation expressed in xenopus oocytes at 30 uM by voltage clamp assay; format: cell-based; conditions: Oocyte
T3 sequence (whole entry): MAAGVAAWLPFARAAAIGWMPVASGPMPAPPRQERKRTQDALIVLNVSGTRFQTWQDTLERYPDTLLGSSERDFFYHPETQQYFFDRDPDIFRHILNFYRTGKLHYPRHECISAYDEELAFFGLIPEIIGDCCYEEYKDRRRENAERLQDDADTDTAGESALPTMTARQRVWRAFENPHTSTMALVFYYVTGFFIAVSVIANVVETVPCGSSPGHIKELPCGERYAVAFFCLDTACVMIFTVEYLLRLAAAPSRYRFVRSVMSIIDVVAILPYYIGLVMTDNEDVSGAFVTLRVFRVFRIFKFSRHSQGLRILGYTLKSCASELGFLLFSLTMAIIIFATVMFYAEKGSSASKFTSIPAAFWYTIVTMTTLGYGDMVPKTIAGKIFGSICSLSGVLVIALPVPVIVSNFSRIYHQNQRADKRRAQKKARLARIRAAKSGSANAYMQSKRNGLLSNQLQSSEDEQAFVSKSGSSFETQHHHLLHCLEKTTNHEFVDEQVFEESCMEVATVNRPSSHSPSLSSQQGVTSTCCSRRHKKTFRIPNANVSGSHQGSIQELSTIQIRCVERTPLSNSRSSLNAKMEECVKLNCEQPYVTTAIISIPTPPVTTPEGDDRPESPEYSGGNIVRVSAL

[4] = molecular target: T1, Potassium voltage-gated channel subfamily A member 1; experiment: Inhibition of Kvbeta-1-mediated inactivation of Kv1.1 channel expressed in xenopus oocytes at 200 uM by voltage clamp assay; format: cell-based; design: scale not given: the % may be the effect or the level left; conditions: Oocyte
Mus musculus [5] = experiment: Anticonvulsant activity in ip dosed CF1 mouse assessed as inhibition of pentylenetetrazole-induced seizure; format: functional
Method in brief: (§2)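 Male CF-1 mice, 20–25 g, free access to food and water. Compound in 2% Tween 80/1% methylcellulose/saline given ip 30 min before PTZ 85 mg/kg sc. Mice observed 30 min in individual chambers. Groups of eight scored for presence or absence of clonic seizure (forelimb and hindlimb paddling with loss of righting). ED50 in mg/kg, or number of mice seizing out of eight.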

[6] = molecular target: T4, Potassium voltage-gated channel subfamily A member 4 (Homo sapiens, UniProt P22459); experiment: Inhibition of Kv1.4 channel inactivation expressed in xenopus oocytes by voltage clamp assay; format: cell-based, Oocyte
Method in brief: (§3)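 Kv1.4 expressed in stage V–VI Xenopus oocytes and recorded 1–4 days after injection. Two-electrode voltage clamp in perfused ND-96 (pH 7.6), held at −80 mV with 200 ms steps to +50 mV. Compound up to 50 µM, current followed 2–8 min after application. Disinactivation = 100·Iss/Ipeak, three experiments.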

[7] = molecular target: T2, Voltage-gated potassium channel subfamily A member 1/beta-1; experiment: Inhibition of Kv1.1/Kvbeta1 N terminal chimera channel inactivation expressed in xenopus oocytes by voltage clamp assay; format: cell-based, Oocyte; method in brief: as §1
[8] = molecular target: T1, Potassium voltage-gated channel subfamily A member 1; experiment: Inhibition of Kvbeta-1-mediated inactivation of Kv1.1 channel expressed in xenopus oocytes by voltage clamp assay; format: cell-based, Oocyte; method in brief: as §1
[9] = molecular target: T1, Potassium voltage-gated channel subfamily A member 1; experiment: Inhibition of Kv-beta-1 mediated inactivation of Kv1.1 channel assessed as intracellular calcium accumulation in Tsa201 cells at 50 uM by FLIPR assay
[10] = molecular target: T1, Potassium voltage-gated channel subfamily A member 1; experiment: Inhibition of Kv-beta-1 mediated inactivation of Kv1.1 channel assessed as intracellular calcium accumulation in Tsa201 cells at 50 uM by FLIPR assay; format: cell-based
Method in brief: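 Tsa201 cells plated at 50,000/well and used the following day. Loaded with 3 µM Fluo-4 AM in HBSS with 2.5 mM probenecid, 60 min at 37 °C, then washed into calcium-free HBSS. Baseline read 5 s, compound added at final 50 µM (A23187 reference at 10 µM), fluorescence followed 3 min. Signal normalized to background. BAPTA-AM 10 µM counter-check for autofluorescence.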

Mus musculus [11] = experiment: Anticonvulsant activity in CF1 mouse assessed as inhibition of pentylenetetrazole-induced seizure at 100 mg/kg, ip; format: functional, organism-based; design: dose 100 mg/kg; method in brief: as §2
[12] = molecular target: T4, Potassium voltage-gated channel subfamily A member 4; experiment: Inhibition of Kv1.4 channel inactivation expressed in xenopus oocytes at 50 uM by voltage clamp assay; format: cell-based; design: scale not given: the % may be the effect or the level left; conditions: Oocyte; method in brief: as §3
[13] = molecular target: T1, Potassium voltage-gated channel subfamily A member 1; experiment: Inhibition of Kvbeta-1-mediated inactivation of Kv1.1 channel expressed in xenopus oocytes at 150 uM by voltage clamp assay; format: cell-based; design: scale not given: the % may be the effect or the level left; conditions: Oocyte

T1 sequence (Q09470 whole entry, the tested form may be a part): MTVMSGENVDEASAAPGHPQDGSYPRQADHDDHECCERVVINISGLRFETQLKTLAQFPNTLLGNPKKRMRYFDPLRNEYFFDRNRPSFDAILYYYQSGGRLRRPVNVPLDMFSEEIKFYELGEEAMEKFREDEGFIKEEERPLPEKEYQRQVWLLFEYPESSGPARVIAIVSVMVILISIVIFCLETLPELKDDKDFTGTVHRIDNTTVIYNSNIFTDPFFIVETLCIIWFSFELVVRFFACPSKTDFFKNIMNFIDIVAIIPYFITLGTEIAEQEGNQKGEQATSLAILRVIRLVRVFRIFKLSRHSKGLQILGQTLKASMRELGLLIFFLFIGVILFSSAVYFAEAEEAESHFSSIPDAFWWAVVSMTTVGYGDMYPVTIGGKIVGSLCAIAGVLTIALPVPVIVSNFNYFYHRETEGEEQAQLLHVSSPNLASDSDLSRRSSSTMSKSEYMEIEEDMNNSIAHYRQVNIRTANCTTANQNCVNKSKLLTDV
T4 sequence (P22459 whole entry, the tested form may be a part): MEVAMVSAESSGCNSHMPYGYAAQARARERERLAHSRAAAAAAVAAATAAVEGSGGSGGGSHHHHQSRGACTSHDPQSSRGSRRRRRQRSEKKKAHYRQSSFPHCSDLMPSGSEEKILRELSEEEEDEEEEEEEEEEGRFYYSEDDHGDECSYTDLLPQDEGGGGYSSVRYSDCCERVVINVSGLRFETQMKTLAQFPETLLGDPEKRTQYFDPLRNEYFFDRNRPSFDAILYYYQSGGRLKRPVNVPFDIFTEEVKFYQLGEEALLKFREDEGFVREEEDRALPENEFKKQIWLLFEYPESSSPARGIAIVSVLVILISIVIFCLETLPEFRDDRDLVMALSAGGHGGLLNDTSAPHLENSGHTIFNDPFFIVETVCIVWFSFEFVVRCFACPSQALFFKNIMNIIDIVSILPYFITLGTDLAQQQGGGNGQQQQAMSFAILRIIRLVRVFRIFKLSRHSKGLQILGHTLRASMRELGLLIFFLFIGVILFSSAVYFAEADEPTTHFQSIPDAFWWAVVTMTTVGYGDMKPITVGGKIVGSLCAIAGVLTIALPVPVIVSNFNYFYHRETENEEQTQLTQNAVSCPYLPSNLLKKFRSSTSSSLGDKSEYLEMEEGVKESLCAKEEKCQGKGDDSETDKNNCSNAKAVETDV
T2 sequence (Q09470 whole entry): as the sequence (Q09470 whole entry, the tested form may be a part) above
T2 sequence (Q14722 whole entry): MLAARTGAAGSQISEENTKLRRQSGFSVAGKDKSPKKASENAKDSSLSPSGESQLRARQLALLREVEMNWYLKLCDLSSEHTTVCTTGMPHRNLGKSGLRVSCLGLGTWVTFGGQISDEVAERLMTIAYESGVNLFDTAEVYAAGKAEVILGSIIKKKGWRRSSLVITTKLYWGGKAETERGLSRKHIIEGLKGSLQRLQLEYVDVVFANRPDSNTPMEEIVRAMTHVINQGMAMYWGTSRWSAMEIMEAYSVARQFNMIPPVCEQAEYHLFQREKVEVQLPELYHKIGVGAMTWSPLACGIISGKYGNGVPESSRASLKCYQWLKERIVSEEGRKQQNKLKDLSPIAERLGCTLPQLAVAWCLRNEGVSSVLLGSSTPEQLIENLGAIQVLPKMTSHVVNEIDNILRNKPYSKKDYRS

| Compound | Activity [1] [%] | Activity [3] | ED50 (Mus musculus [5]) [mg/kg] | further results |
| --- | --- | --- | --- | --- |
| CC1(c2ccccc2)NC(=O)N(C(=O)/C=C/c2ccc(F)cc2)C1=O (stereo not drawn) | 52.5 | inactive | – | Activity [2]: 34% |
| CC1(C)CC(=O)C(C(=O)Nc2cccc(C(F)(F)F)c2)C(=O)C1 | 18.5 | inactive | 32 | Activity [4]: 40% |
| O=[N+]([O-])C1(Br)COC(c2ccccc2)OC1 (stereo not drawn) | – | inactive | – | EC50 [6]: 1.3 µM; EC50 [7]: 8.9 µM; EC50 [8]: 7.1 µM |
| CC1(C)OCC(Br)([N+](=O)[O-])CO1 | – | inactive | 139 | EC50 [6]: 2.3 µM; EC50 [7]: 16.7 µM; EC50 [8]: 4.3 µM |
| O=C(Nc1ccc([N+](=O)[O-])cc1)C1C(=O)C2=C(CCCC2)C1=O | 96.3 | inactive | – | Activity [9]: Active; Activity [10]: Active; Activity (Mus musculus [11]): inactive |
| CC1(C)CC(=O)C(C(=O)Nc2ccc(Cl)cc2C(F)(F)F)C(=O)C1 | – | inactive | 66 | Activity [12]: 5%; Activity [13]: 45% |
| C[C@@]1(c2ccccc2)NC(=O)N(C(=O)C2=Cc3cc(Cl)ccc3OC2)C1=O | 18.8 | inactive | – | Activity [2]: 37% |
